In ChEMBL document CHEMBL1124033, “N-aryl 3-halogenated azetidin-2-ones and benzocarbacephems, inhibitors of beta-lactamases” (J Med Chem, 1988):

Target: Beta-lactamase TEM (Escherichia coli, UniProt P62593)
Assay: Inhibition constant (Ki) for TEM-1 beta-lactamase
In short: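 Partially purified plasmid pBR322-encoded TEM-1 β-lactamase; computerized microacidimetric assay at pH 7, 37 °C. Time-dependent inactivation was checked by monitoring activity after enzyme preincubation with inhibitor at 1 to 100 concentrations.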

Beta-lactamase TEM, sequence (P62593 whole entry): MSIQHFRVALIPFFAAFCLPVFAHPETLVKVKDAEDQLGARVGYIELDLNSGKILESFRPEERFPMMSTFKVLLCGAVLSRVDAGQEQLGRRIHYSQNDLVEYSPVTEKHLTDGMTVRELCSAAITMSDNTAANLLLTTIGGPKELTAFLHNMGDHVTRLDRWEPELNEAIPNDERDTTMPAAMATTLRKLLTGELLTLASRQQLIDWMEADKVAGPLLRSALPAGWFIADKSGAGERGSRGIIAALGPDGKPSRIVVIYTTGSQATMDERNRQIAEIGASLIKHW

Compound	Ki
Cc1onc(-c2ccccc2Cl)c1C(=O)N[C@@H]1C(=O)N2[C@@H]1SC(C)(C)[C@@H]2C(=O)O [CLOXACILLIN]	13 µM
Cc1ccc(C(=O)O)cc1N1CC(F)(Br)C1=O (stereo unspecified)	60 µM
Cc1ccc(C(=O)O)cc1N1CC(F)C1=O (stereo unspecified)	20 µM
Cc1ccc(C(=O)O)cc1N1CC(Br)C1=O (stereo unspecified)	40 µM
Cc1ccc(C(=O)O)cc1N1CC(Br)(Br)C1=O	160 µM
O=C(O)c1ccc2c(c1)N1C(=O)CC1CC2F (stereo unspecified)	39 µM
CC1(C)S[C@@H]2[C@H](NC(=O)Cc3ccccc3)C(=O)N2[C@H]1C(=O)O [PENICILLIN G]	20 µM
O=C(O)c1ccc2c(c1)N1C(=O)CC1CC2Cl (stereo unspecified)	50 µM
O=C(O)c1ccc2c(c1)N1C(=O)CC1CC2 (stereo unspecified)	20 µM
Cc1ccc(C(=O)O)cc1N1CCC1=O	10 µM
Cc1ccc(C(=O)O)cc1N1CC(F)(F)C1=O	83 µM
